# According to PubChem BioAssay:
# Calls of active or inactive are those of the source. Unless noted, no stated cut-off is given here; in the data, active means inhibition above about 30%; inactive means the rest.
# Experiments:
# [1] = Her2 expression decrease, cell viability multiplex – SKBR3 breast tumor cells, AlphaScreen, ATP viability, primary screen (AID 461;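 active means Her2 level under about 52% in both replicate screens, with viability over 70% of control, limit read from the data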;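 on Her2 level: lower value means less Her2 protein in the cells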;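 on viability: percent of carrier control wells set as 100% viability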); conditions: SKBR3 Her2 protein level, 18-24 h, measured here: SKBR3 viability, ATP luminescence, at 10 µM
# [2] = target: Receptor tyrosine-protein kinase erbB-2 (Homo sapiens) (UniProt P04626); experiment: as above; conditions: 18-24 h, at 10 µM, stronger effect = lower value
# [3] = reduced viability of SK-BR-3 breast cancer cells – cell-based, 24 h, human, pilot screen (AID 572;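 active means viability at or below 10% of carrier control in both of two separate runs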;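 further: compound exposure lasted between 18 and 24 h rather than exactly 24 h; 100% = carrier-treated control wells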); conditions: SK-BR-3 viability, CellTiter-Glo luminescence, at 10 µM, stronger effect = lower value
# [4] = HUVEC growth inhibition – cell-based, human, primary screen (AID 575;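 active means viability at or below 30% in both replicate assays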;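 further: 100% = median of untreated cell wells with 0.1% DMSO on each plate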); conditions: HUVEC proliferation, CellTiter-Glo luminescence, 72 h; at 10 µM; stronger effect = lower value
# How it was run: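 Assay system: primary human umbilical vein endothelial cells / Buffer or medium: endothelial basal medium with 2% FBS plus growth supplements / Compound dosing: one dose, 10 µM final, 0.1% DMSO / Timing: 72 h treatment at 37 °C / Signal: CTG luminescence / Benchmarks: 32 DMSO-only cell-control wells (high), 32 MePR drug-control wells (low) per plate / Plate: collagen-coated 384-well format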
# [5] = H69AR cell proliferation blockers – human, duplicate replicates, primary screen (AID 580;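 active means viability at or under a set limit in both replicates, limit being median viability minus 3 SD, cut at about 48% in these data, passing the limit was not always enough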;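 further: 100% = mean luminescence of untreated wells and 0% = no signal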); conditions: H69AR lung tumor cells viability, ATP luminescence, 72 h; at 10 µM; stronger effect = lower value
# [6] = MRP1 drug-resistance reversers in H69AR cells – cell-based, doxorubicin co-treatment, pilot screen (AID 601;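 active means viability loss from added drug above about 55%, and viability with drug at most 40%, in both replicates, limit read from the data, passing the limit was not always enough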); conditions: CellTiter-Glo, 72 h, at 10 µM; for differential viability (reversal): stronger effect = higher value
# [7] = yeast transport mutant growth inhibition pilot in 384-well plates, post-Golgi transport modulator project (AID 636; in the data active means inhibition above about 31%); conditions: absorbance 615 nm, about 18 h, stronger effect = higher value
# [8] = growth suppression of yeast trafficking mutant, preliminary HTS, modulators of trafficking downstream of Golgi apparatus project, 1536-format plate, OD 615 nm (AID 637); conditions: yeast transport mutant growth, absorbance 615 nm, 18 h; stronger effect = higher value
# [9] = H69AR cells + 2 uM doxorubicin, measured here: viability with 2 uM doxorubicin, stronger effect = lower value
# [10] = H69AR cells, compound alone cytotoxicity
# Receptor tyrosine-protein kinase erbB-2 (Homo sapiens), sequence (P04626 whole entry, looked up): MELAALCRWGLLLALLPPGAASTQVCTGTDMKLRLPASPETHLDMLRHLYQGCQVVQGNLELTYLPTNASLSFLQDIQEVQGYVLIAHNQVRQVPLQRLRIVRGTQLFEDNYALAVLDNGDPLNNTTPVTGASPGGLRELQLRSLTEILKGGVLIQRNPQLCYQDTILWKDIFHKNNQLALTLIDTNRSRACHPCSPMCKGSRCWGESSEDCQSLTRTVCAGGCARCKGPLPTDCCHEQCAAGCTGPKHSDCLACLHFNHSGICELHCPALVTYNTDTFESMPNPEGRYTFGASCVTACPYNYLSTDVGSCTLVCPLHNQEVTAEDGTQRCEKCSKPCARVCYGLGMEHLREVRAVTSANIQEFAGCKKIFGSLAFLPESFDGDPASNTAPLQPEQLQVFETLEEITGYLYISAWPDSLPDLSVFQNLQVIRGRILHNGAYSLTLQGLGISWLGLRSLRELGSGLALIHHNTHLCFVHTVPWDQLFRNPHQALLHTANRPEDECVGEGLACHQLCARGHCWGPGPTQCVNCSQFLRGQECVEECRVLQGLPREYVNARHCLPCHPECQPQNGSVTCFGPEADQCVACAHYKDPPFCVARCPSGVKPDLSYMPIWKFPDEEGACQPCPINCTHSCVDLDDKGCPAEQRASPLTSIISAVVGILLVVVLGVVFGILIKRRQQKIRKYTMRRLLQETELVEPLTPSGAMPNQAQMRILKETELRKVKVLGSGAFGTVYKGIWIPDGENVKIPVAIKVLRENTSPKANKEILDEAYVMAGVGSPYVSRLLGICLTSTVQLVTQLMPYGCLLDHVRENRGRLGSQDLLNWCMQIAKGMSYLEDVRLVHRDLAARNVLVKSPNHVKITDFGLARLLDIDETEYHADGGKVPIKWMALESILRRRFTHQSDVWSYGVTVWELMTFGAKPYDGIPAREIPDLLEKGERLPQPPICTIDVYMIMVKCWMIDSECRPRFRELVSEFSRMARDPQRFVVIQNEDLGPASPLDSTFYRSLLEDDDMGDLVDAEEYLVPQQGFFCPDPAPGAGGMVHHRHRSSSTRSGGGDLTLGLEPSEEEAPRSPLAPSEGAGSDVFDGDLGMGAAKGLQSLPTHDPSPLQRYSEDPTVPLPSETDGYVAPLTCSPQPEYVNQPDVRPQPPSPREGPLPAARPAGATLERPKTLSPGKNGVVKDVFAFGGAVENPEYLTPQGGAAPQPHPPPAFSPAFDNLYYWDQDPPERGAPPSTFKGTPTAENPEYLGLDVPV
SMILES,viability [1] [%],Her2 level [2],viability [3],viability [4],viability [5],differential viability (reversal) ([6]; H69AR cells + 2 uM doxorubicin),"viability [6, 9] [%]","viability [6, 10] [%]",inhibition [7],inhibition [8]
O=C(CN1CCN(c2ncccn2)CC1)Nc1ccccc1-n1cccc1,102,79% (inactive),102% (inactive),81.4% (inactive),92.9% (inactive),2.44% (inactive),90.5,92.9,-1.43% (inactive),-6.83% (inactive)
O=C(CCNS(=O)(=O)c1ccc(Cl)cc1)NCc1ccccn1,97.5,75.5% (inactive),97.5% (inactive),81.4% (inactive),89.7% (inactive),-6.95% (inactive),96.7,89.7,-5.26% (inactive),-1.83% (inactive)
FC(F)Sc1nnc(-c2cccs2)n1-c1ccccc1,101,92% (inactive),101% (inactive),93.6% (inactive),98% (inactive),10.1% (inactive),87.9,98,-7.33% (inactive),2.74% (inactive)
CCCCC(=O)NCCc1cc2ccc(OC)cc2[nH]c1=O,91.5,85.5% (inactive),91.5% (inactive),102% (inactive),103% (inactive),7.54% (inactive),95.4,103,-7.95% (inactive),-3.33% (inactive)
COc1ccc(S(=O)(=O)C(C#N)c2nc3ccccc3nc2N2CCCC(C)C2)cc1 (stereo not given),112,102% (inactive),112% (inactive),51.2% (inactive),75.5% (inactive),-10.6% (inactive),86,75.5,-2.21% (inactive),6.67% (inactive)
O=C(CCN1CCN(C(=O)c2ccco2)CC1)Nc1ccc(F)cc1,97.5,95% (inactive),97.5% (inactive),99.8% (inactive),97% (inactive),6.06% (inactive),90.9,97,-4.93% (inactive),2.95% (inactive)
COc1ccc(NS(=O)(=O)c2c(C)[nH]c(=O)[nH]c2=O)c(OC)c1,88.5,91% (inactive),88.5% (inactive),97.9% (inactive),90.8% (inactive),1.25% (inactive),89.5,90.8,-0.39% (inactive),-4% (inactive)
CCC1(C)Cc2c(C#N)c(N)n(N)c(=S)c2CO1 (stereo not given),102,97.5% (inactive),102% (inactive),85.1% (inactive),81.7% (inactive),-7.55% (inactive),89.3,81.7,0.91% (inactive),-2.13% (inactive)
CC(=O)c1ccc(NS(=O)(=O)c2ccccc2)cc1,95,137% (inactive),95% (inactive),91.5% (inactive),98.6% (inactive),7.02% (inactive),91.6,98.6,4.42% (inactive),5.33% (inactive)
Cc1ccccc1-c1nc(Cc2ccccc2)no1,77.5,97.5% (inactive),77.5% (inactive),104% (inactive),102% (inactive),19.1% (inactive),82.5,102,-0.51% (inactive),-3.33% (inactive)
CCCCNc1cc(C)oc(=O)c1C(C)=O,94.5,107% (inactive),94.5% (inactive),105% (inactive),97.9% (inactive),7% (inactive),90.9,97.9,-4.86% (inactive),3.28% (inactive)
CC(=O)c1cc(C#N)c(SCC(=O)OC(C)C)nc1C,102,80.5% (inactive),102% (inactive),88% (inactive),61.2% (inactive),23.3% (inactive),37.9,61.2,-7.03% (inactive),5.67% (inactive)
O=C(c1ccco1)N1CCN(c2cccc(Cl)c2)CC1,101,103% (inactive),101% (inactive),88.1% (inactive),97.9% (inactive),5.25% (inactive),92.7,97.9,-0.93% (inactive),-9.68% (inactive)
CSc1nnc(-c2nnc(SC)n2-c2ccccc2)n1-c1ccccc1,87,83.5% (inactive),87% (inactive),89.8% (inactive),98.3% (inactive),9.77% (inactive),88.6,98.3,-5.73% (inactive),6.77% (inactive)
O=C(CSc1nccn1-c1cccc(Cl)c1)NC1CCCC1,95.5,86% (inactive),95.5% (inactive),95.5% (inactive),111% (inactive),10.3% (inactive),101,111,0.91% (inactive),14.1% (inactive)
O=S(=O)(c1cccs1)N1CCN(C/C=C/c2ccccc2)CC1,101,91.5% (inactive),101% (inactive),83.3% (inactive),82.9% (inactive),1.57% (inactive),81.4,82.9,-3.73% (inactive),2.1% (inactive)

SMILES,viability [1] [%],Her2 level [2],viability [3],viability [4],viability [5],differential viability (reversal) ([6]; H69AR cells + 2 uM doxorubicin),"viability [6, 9] [%]","viability [6, 10] [%]",inhibition [7],inhibition [8]
CC(C)Nc1ncnc2c1cnn2-c1ccccc1,95.5,104% (inactive),95.5% (inactive),88.3% (inactive),94.7% (inactive),4.19% (inactive),90.5,94.7,0% (inactive),-8.33% (inactive)
CC(C)COC(=O)NCC12C=CC(O1)C1C(=O)N(c3ccc(Cl)cc3)C(=O)C12 (stereo not given),96,99.5% (inactive),96% (inactive),116% (inactive),89.9% (inactive),-2.55% (inactive),92.5,89.9,-6.16% (inactive),-7.3% (inactive)
O=C(O)c1oc2ccccc2c1-n1cccc1,102,86.5% (inactive),102% (inactive),102% (inactive),96.8% (inactive),-0.995% (inactive),97.8,96.8,-4.8% (inactive),0.16% (inactive)
CC1CCCC(C)N1C(=O)COC(=O)c1ccc[nH]c1=O (stereo not given),102,86% (inactive),102% (inactive),95.9% (inactive),97.7% (inactive),-5.21% (inactive),103,97.7,-4.49% (inactive),1.67% (inactive)
Cc1nc2sc(C#N)c(N)c2c2c1CCCC2,95.5,78.5% (inactive),95.5% (inactive),85.7% (inactive),102% (inactive),-6% (inactive),108,102,-1.97% (inactive),4.36% (inactive)
CCCCSc1cc(C)nc2ncnn12,98.5,131% (inactive),98.5% (inactive),75.2% (inactive),99.7% (inactive),-1.97% (inactive),102,99.7,5.71% (inactive),-0.67% (inactive)
CCCCOCP(=O)(CCCC)COCCCC,92.5,91.5% (inactive),92.5% (inactive),95.3% (inactive),94.1% (inactive),5.32% (inactive),88.8,94.1,-3.12% (inactive),-0.98% (inactive)
O=C(NCC1CCCO1)C1CCCN(Cc2cnn(-c3ccccc3)c2-n2cccc2)C1 (stereo not given),83.5,124% (inactive),83.5% (inactive),83.4% (inactive),85.2% (inactive),40.7% (inactive),44.5,85.2,-1.45% (inactive),-8.33% (inactive)
O=C(CN1CCN(Cc2ccc3c(c2)OCO3)CC1)Nc1ccc2c(c1)OCCO2,97,89.5% (inactive),97% (inactive),93.8% (inactive),94.4% (inactive),16.4% (inactive),78,94.4,-2.43% (inactive),-1.27% (inactive)
COC(=O)C1=C(C)n2nnnc2NC1c1ccc(Cl)cc1 (stereo not given),92,107% (inactive),92% (inactive),90.4% (inactive),95.3% (inactive),8.47% (inactive),86.8,95.3,-0.39% (inactive),1.83% (inactive)
COc1cc(-c2nc(S(=O)(=O)c3ccccc3)c(N3CCOCC3)o2)cc(OC)c1OC,82.5,86.5% (inactive),82.5% (inactive),97.7% (inactive),87.1% (inactive),14.8% (inactive),72.2,87.1,-3.16% (inactive),12% (inactive)
O=C(COC(=O)C1CC1)c1c[nH]c2ccccc12,93.5,107% (inactive),93.5% (inactive),105% (inactive),115% (inactive),14.9% (inactive),100,115,3.24% (inactive),-11.3% (inactive)
c1cncc(-c2nnc(SCCSc3nnc(-c4cccnc4)o3)o2)c1,99.5,93% (inactive),99.5% (inactive),98.7% (inactive),91.9% (inactive),0.085% (inactive),91.8,91.9,-5.68% (inactive),-2.17% (inactive)
COc1cc(-c2nn3c(-c4cccnc4)nnc3s2)cc(OC)c1OC,101,98.5% (inactive),101% (inactive),90.3% (inactive),92.6% (inactive),6.8% (inactive),85.8,92.6,-4.87% (inactive),-4.35% (inactive)
COc1cc(N2C(=O)CSC23C(=O)Nc2ccccc23)cc(OC)c1OC (stereo not given),95.5,105% (inactive),95.5% (inactive),79.7% (inactive),95.7% (inactive),7.86% (inactive),87.8,95.7,-1.97% (inactive),-5.81% (inactive)
CCSC1(SCC)N=C(N)C2(C#N)C(c3ccccc3)NC(C)=C(C)C12C#N (stereo not given),95,85.5% (inactive),95% (inactive),81.4% (inactive),93.3% (inactive),19.2% (inactive),74.1,93.3,-5.07% (inactive),-2.79% (inactive)
